# Source: PMC4096895 (Organic & biomolecular chemistry, 2014)
# Legend:
# [1] = tested on: β-galactosidase (A. oryzae); test: Assay for enzymatic substrate hydrolysis; type: biochemical, Aspergillus oryzae; conditions: 50 mM acetate buffer pH 5.0, 30 °C, no inhibitor
# [2] = biological target: β-galactosidase (A. oryzae) (Aspergillus oryzae, UniProt Q2UCU3); test: Assay for the inhibited enzymatic substrate hydrolysis; type: biochemical; conditions: 50 mM acetate buffer pH 5.0, 30 °C
# [3] = Water solubility under the kinetic assay conditions; type: physicochemical; conditions: under the used assay condition (50 mM acetate buffer pH 5)
# Amidine stability assay = type: physicochemical
# Method in brief: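 Test compound kept as a 0.168 M stock in nanopure water at ambient temperature, and aliquots were diluted into the incubation buffer. Samples were flash-frozen in liquid nitrogen and stored at −18°C until analysis. Quantification was by HPLC on a carbohydrate Na+ (8%) column at 80°C, with nanopure water as eluent at 0.4 mL/min and light-scattering detection.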
# Sequence of β-galactosidase (A. oryzae) (Aspergillus oryzae, UniProt Q2UCU3) (Q2UCU3 19-1005): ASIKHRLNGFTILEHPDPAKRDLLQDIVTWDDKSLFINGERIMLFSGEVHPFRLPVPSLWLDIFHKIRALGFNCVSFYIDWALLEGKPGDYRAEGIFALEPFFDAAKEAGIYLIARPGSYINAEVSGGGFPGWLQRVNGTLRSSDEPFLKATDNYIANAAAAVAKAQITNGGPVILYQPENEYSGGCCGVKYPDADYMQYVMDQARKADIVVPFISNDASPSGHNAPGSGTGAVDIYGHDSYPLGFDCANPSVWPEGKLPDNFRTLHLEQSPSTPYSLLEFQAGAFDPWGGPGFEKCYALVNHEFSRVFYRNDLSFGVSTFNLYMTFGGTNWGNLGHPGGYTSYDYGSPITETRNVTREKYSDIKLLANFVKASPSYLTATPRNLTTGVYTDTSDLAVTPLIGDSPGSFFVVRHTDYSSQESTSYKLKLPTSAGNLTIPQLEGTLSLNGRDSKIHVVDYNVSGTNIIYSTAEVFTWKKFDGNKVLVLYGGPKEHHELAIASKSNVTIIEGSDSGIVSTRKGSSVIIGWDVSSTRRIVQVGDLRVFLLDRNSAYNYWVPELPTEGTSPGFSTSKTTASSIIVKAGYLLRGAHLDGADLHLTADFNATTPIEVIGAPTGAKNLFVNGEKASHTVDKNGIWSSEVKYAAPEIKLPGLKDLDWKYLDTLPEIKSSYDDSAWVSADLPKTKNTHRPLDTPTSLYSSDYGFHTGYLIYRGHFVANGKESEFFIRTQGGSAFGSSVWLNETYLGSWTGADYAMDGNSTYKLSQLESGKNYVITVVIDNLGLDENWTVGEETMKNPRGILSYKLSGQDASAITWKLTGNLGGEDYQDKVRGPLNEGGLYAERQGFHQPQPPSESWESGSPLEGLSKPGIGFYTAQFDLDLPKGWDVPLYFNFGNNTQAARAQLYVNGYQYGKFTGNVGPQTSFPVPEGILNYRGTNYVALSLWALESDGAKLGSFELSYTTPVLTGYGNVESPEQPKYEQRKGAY
compound,measurement,setting,value
"Cc1ccc([N+](=O)[O-])c(O[C@@H]2O[C@H](CO)[C@H](O)[C@H](O)[C@H]2O)c1 [2g, 5-Methyl-2-nitrophenyl-β-D-galactopyranoside]",Km,[1],4270 µM
same,kcat,[1],70.15 s⁻¹
"O=[N+]([O-])c1ccc(O[C@@H]2O[C@H](CO)[C@H](O)[C@H](O)[C@H]2O)c(F)c1 [2i, 2-Fluoro-4-nitrophenyl-β-D-galactopyranoside]",Km,[1],920 µM
same,kcat,[1],61.17 s⁻¹
"OCC1NC(=NCc2cccc(F)c2)C(O)C(O)C1O [1f, 3-fluorobenzyl-D-galactonoamidine]",Ki,[2]; substrate 2a,16.4 nM
same,Ki,[2]; substrate 2b,22.3 nM
same,Ki,[2]; substrate 2c,18.1 nM
same,Ki,[2]; substrate 2e,14.2 nM
same,Ki,[2]; substrate 2f,30.3 nM
same,Ki,[2]; substrate 2g,58.1 nM
same,Ki,[2]; substrate 2i,13.7 nM
same,Ki,[2]; substrate 2k,20.3 nM
same,Ki,[2]; substrate 2h,22.8 nM
same,Ki,[2]; substrate 2d,13.3 nM
"COc1ccc(O[C@@H]2O[C@H](CO)[C@H](O)[C@H](O)[C@H]2O)c([N+](=O)[O-])c1 [2p, 4-Methoxy-2-nitrophenyl-β-D-galactopyranoside]",water solubility,[3],surprising low water solubility
"O=[N+]([O-])c1ccc(F)cc1O[C@@H]1O[C@H](CO)[C@H](O)[C@H](O)[C@H]1O [2f, 5-Fluoro-2-nitrophenyl-β-D-galactopyranoside]",Km,[1],1780 µM
same,kcat,[1],64.77 s⁻¹
"O=[N+]([O-])c1ccccc1O[C@@H]1O[C@H](CO)[C@H](O)[C@H](O)[C@H]1O [2a, 2-nitrophenyl-β-D-galactopyranoside, reference compound]",Km,[1],1270 µM
same,kcat,[1],76.5 s⁻¹
"O=[N+]([O-])c1cc(F)ccc1O[C@@H]1O[C@H](CO)[C@H](O)[C@H](O)[C@H]1O [2c, 4-Fluoro-2-nitrophenyl-β-D-galactopyranoside]",Km,[1],1240 µM
same,kcat,[1],77.63 s⁻¹
"O=[N+]([O-])c1ccc(O[C@@H]2O[C@H](CO)[C@H](O)[C@H](O)[C@H]2O)c(Cl)c1 [2k, 2-Chloro-4-nitrophenyl-β-D-galactopyranoside]",Km,[1],700 µM
same,kcat,[1],39.68 s⁻¹
"O=[N+]([O-])c1cc(Br)ccc1O[C@@H]1O[C@H](CO)[C@H](O)[C@H](O)[C@H]1O [2e, 4-Bromo-2-nitrophenyl-β-D-galactopyranoside]",Km,[1],1100 µM
same,kcat,[1],64.7 s⁻¹
"O=[N+]([O-])c1cc(Cl)ccc1O[C@@H]1O[C@H](CO)[C@H](O)[C@H](O)[C@H]1O [2d, 4-Chloro-2-nitrophenyl-β-D-galactopyranoside]",Km,[1],960 µM
same,kcat,[1],68.97 s⁻¹
"Cc1ccc(O[C@@H]2O[C@H](CO)[C@H](O)[C@H](O)[C@H]2O)c([N+](=O)[O-])c1 [2b, 4-Methyl-2-nitrophenyl-β-D-galactopyranoside]",Km,[1],1490 µM
same,kcat,[1],80.13 s⁻¹
"O=[N+]([O-])c1ccc(O[C@@H]2O[C@H](CO)[C@H](O)[C@H](O)[C@H]2O)cc1 [2h, 4-nitrophenyl-β-D-galactopyranoside, reference compound]",Km,[1],840 µM
same,kcat,[1],53.97 s⁻¹
"Cc1ccc(CN=C2N[C@H](CO)[C@H](O)[C@H](O)[C@H]2O)cc1 [1d, p-methylbenzyl-D-galactonoamidine]",Ki,[2]; substrate 2a,23.3 nM
same,Ki,[2]; substrate 2b,14.1 nM
same,Ki,[2]; substrate 2c,13.3 nM
same,Ki,[2]; substrate 2e,16.5 nM
same,Ki,[2]; substrate 2f,24.6 nM
same,Ki,[2]; substrate 2g,55.7 nM
same,Ki,[2]; substrate 2i,11.5 nM
same,Ki,[2]; substrate 2k,8 nM
same,Ki,[2]; substrate 2h,15.1 nM
same,Ki,[2]; substrate 2d,11.6 nM
same,stability,"Amidine stability assay; 5 mM CAPS buffer at pH 10.5 and 0°C, preliminary results",sufficient stability
same,stability,"Amidine stability assay; 5 mM TAPS buffer at pH 9 and 10°C, preliminary results",sufficient stability
same,stability,Amidine stability assay; 50 mM CAPS buffer at pH 10.5 and 72°C,insufficient stability
same,stability (HPLC),"Amidine stability assay; acetate buffer at 30°C, same amount of time (3h)",no evidence for compound decomposition
same,time found stable,"Amidine stability assay; nanopure water at 30, 50 or 72°C",≥ 3 h
